These results are taken from ChEMBL document CHEMBL3611998, “Syntheses and studies of new forms of N-sulfonyloxy β-lactams as potential antibacterial agents and β-lactamase inhibitors” (Bioorg Med Chem, 2015).

What all share (assay type): functional
Assay [1] deals with Pseudomonas aeruginosa. Description: Antimicrobial activity against Pseudomonas aeruginosa K799/61 at 2 mM incubated for 20 hrs by agar diffusion assay. The note with it: K799/61, 20 h, read-out: DIZ. The method, boiled down: (§1)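 The test solution was made as 20 mM in DMSO and diluted 10-fold in MeOH to 2 mM. Overnight LB cultures were adjusted to a 0.5 McFarland standard ([…] in 0.9% saline), and 0.1 mL was seeded into 34 mL Mueller-Hinton No. 2 agar at 47–50 °C. 50 μL was placed in 9.0 mm wells. Plates were incubated at 37 °C for 20 h, and inhibition zone diameters were measured by caliper.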

For another assay, the system named is Micrococcus luteus. Kind of assay: Antimicrobial activity against Micrococcus luteus ATCC 10240 at 2 mM incubated for 20 hrs by agar diffusion assay. Conditions: for zone of inhibition at 2000 µM: ATCC 10240, 20 h, read-out: DIZ. In short, it runs like this:
as §1
(In general: Agar diffusion results depend on both activity and mobility in agar.)

The subject of assay [2] is Escherichia coli. Description: Antimicrobial activity against Escherichia coli DC2 assessed as very very unclear inhibition zone at 2 mM incubated for 20 hrs by agar diffusion assay. The note with it: DC2, 20 h, read-out: DIZ. In short, it runs like this: as §1
Assay [3] concerns Mycolicibacterium vaccae. Kind of assay: Antimicrobial activity against Mycobacterium vaccae IMET 10670 assessed as unclear inhibition zone at 2 mM incubated for 48 hrs by agar diffusion assay. The note with it: IMET 10670, 48 h, read-out: DIZ. In short, it runs like this:
(§2)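 Seeded-agar well diffusion: 2 mM test solution (from 20 mM DMSO stock, diluted 10-fold in MeOH), 50 μL per 9.0 mm well. Inoculum was 0.1 mL of a 0.5 McFarland saline suspension ([…]) in 34 mL Mueller-Hinton No. 2 agar. Incubation was at 37 °C for 48 h, with plates photographed after 3 days. Zone diameters were measured by caliper.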

The subject of assay [4] is Escherichia coli. Description: Antimicrobial activity against Escherichia coli DC0 at 2 mM incubated for 20 hrs by agar diffusion assay. Conditions: for zone of inhibition at 2000 µM: DC0, 20 h, read-out: DIZ. In short, it runs like this: as §1
The next assay deals with Staphylococcus aureus. Description: Antimicrobial activity against Staphylococcus aureus SG511 at 2 mM incubated for 20 hrs by agar diffusion assay. The note with it: for zone of inhibition at 2000 µM: SG511, 20 h, read-out: DIZ. The method, boiled down:
as §1

Another assay deals with Burkholderia dolosa. Kind of assay: Antimicrobial activity against Burkholderia dolosa at 2 mM incubated for 20 hrs by agar diffusion assay. The note with it: read-out: DIZ. In short, it runs like this: as §1
The test system of assay [5] is Bacillus spizizenii. Kind of assay: Antimicrobial activity against Bacillus subtilis ATCC 6633 assessed as very unclear inhibition zone at 2 mM incubated for 20 hrs by agar diffusion assay. Conditions: ATCC 6633, 20 h, read-out: DIZ. In short, it runs like this:
as §1

In assay [6] the test system is Pseudomonas aeruginosa. Kind of assay: Antimicrobial activity against wild type Pseudomonas aeruginosa K799 at 2 mM incubated for 20 hrs by agar diffusion assay. The note with it: K799, 20 h, read-out: DIZ. In short, it runs like this: as §1
A further assay has as its system Acinetobacter baumannii. Description: Antimicrobial activity against Acinetobacter baumannii ATCC 17961 at 2 mM incubated for 20 hrs by agar diffusion assay. Conditions: for zone of inhibition at 2000 µM: ATCC 17961, 20 h, read-out: DIZ. The method, boiled down:
as §1

In assay [7] the test system is Escherichia coli. Description: Antimicrobial activity against Escherichia coli DC2 at 2 mM incubated for 20 hrs by agar diffusion assay. Conditions: DC2, 20 h, read-out: DIZ. In short, it runs like this:
as §1

Assay [8] concerns Bacillus spizizenii. Kind of assay: Antimicrobial activity against Bacillus subtilis ATCC 6633 at 2 mM incubated for 20 hrs by agar diffusion assay. Conditions: ATCC 6633, 20 h, read-out: DIZ. The method, boiled down:
as §1

In assay [9] the test system is Mycolicibacterium vaccae. Kind of assay: Antimicrobial activity against Mycobacterium vaccae IMET 10670 at 2 mM incubated for 48 hrs by agar diffusion assay. The note with it: for zone of inhibition at 2000 µM: IMET 10670, 48 h, read-out: DIZ. In short, it runs like this:
as §2

Active and inactive are the calls of the source. The rule behind the calls is not given here.

Take `Cc1ccc(S(=O)(=O)ON2C(=O)CC2CBr)cc1` (stereo not given): the zone of inhibition at 2000 µM with Pseudomonas aeruginosa [1] was 0 mm; with Escherichia coli [2], 13 mm; with Mycolicibacterium vaccae [3] it was 17 mm; in the assay on Escherichia coli [4], 0 mm; in the assay on Burkholderia dolosa, 0 mm; with Bacillus spizizenii [5], 11 mm. In the assay with Pseudomonas aeruginosa [6], the zone of inhibition at 2000 µM was 0 mm. Besides, the “diameter of the inhibition zone (DIZ)” value in the assay with Micrococcus luteus, with Staphylococcus aureus and in the assay on Acinetobacter baumannii was “Active” throughout.
As for `Cc1ccc(S(=O)(=O)ON2C(=O)CC2Cn2cc(CNC(=O)c3ccccc3)nn2)cc1` (stereo not given), the zone of inhibition at 2000 µM in the assay on Escherichia coli [7], with Pseudomonas aeruginosa [1], in the assay on Micrococcus luteus, with Bacillus spizizenii [8], in the assay on Escherichia coli [4] and with Mycolicibacterium vaccae [9] was 0 mm in each case. In addition, the zone of inhibition at 2000 µM in the assay on Staphylococcus aureus, in the assay on Burkholderia dolosa, in the assay on Pseudomonas aeruginosa [6] and in the assay with Acinetobacter baumannii was 0 mm in each case.
Regarding `CN(C)c1cccc2c(S(=O)(=O)ON3C(=O)CC3CBr)cccc12` (stereo not given), the zone of inhibition at 2000 µM with Pseudomonas aeruginosa [1] turned out to be 0 mm; in the assay with Micrococcus luteus it was 12 mm; in the assay with Escherichia coli [2], 14 mm; in the assay with Bacillus spizizenii [8] it was 0 mm; with Mycolicibacterium vaccae [9] it was 16 mm; with Staphylococcus aureus it was 13 mm. The zone of inhibition at 2000 µM in the assay with Burkholderia dolosa, in the assay with Pseudomonas aeruginosa [6] and in the assay with Acinetobacter baumannii was 0 mm each time. The “diameter of the inhibition zone (DIZ)” value in the assay on Escherichia coli [4] is “Active”.
For the molecule `O=C1CC(CBr)N1OS(=O)(=O)c1ccc([N+](=O)[O-])cc1` (stereo not given), the zone of inhibition at 2000 µM in the assay on Pseudomonas aeruginosa [1] is 0 mm; in the assay on Micrococcus luteus, 0 mm; with Escherichia coli [2], 14 mm; with Bacillus spizizenii [8] it was 14 mm; in the assay with Escherichia coli [4], 0 mm; in the assay with Mycolicibacterium vaccae [9] it was 0 mm. For the same molecule, the results for the zone of inhibition at 2000 µM with Burkholderia dolosa, in the assay with Pseudomonas aeruginosa [6] and in the assay on Acinetobacter baumannii were 0 mm, 0 mm and 11 mm, respectively. The “diameter of the inhibition zone (DIZ)” value in the assay on Staphylococcus aureus was “Active”.
For the molecule `O=C1CC(CBr)N1OS(=O)(=O)c1cccs1` (stereo not given), the zone of inhibition at 2000 µM with Pseudomonas aeruginosa [1] was 0 mm; in the assay with Micrococcus luteus, 0 mm; with Escherichia coli [2], 16 mm; in the assay with Bacillus spizizenii [8] it was 0 mm; in the assay on Escherichia coli [4] it was 0 mm; in the assay with Mycolicibacterium vaccae [9] it was 0 mm. The zone of inhibition at 2000 µM with Staphylococcus aureus, with Burkholderia dolosa, in the assay on Pseudomonas aeruginosa [6] and with Acinetobacter baumannii was 0 mm in each case.
With `Cc1ccc(S(=O)(=O)ON2C(=O)CC2CSC2=NCCS2)cc1` (stereo not given), the zone of inhibition at 2000 µM in the assay on Pseudomonas aeruginosa [1] came to 0 mm; with Micrococcus luteus it was 0 mm; in the assay on Escherichia coli [2], 14 mm; in the assay with Bacillus spizizenii [8] it was 0 mm; in the assay on Escherichia coli [4] it was 0 mm; in the assay with Burkholderia dolosa, 0 mm. In addition, the zone of inhibition at 2000 µM with Pseudomonas aeruginosa [6] and in the assay with Acinetobacter baumannii was 0 mm each time. Also, the “diameter of the inhibition zone (DIZ)” value with Mycolicibacterium vaccae [9] and with Staphylococcus aureus was “Active” in each case.
Regarding `CCOC(=O)c1cn(CC2CC(=O)N2OS(=O)(=O)c2ccc(C)cc2)nn1` (stereo not given), the zone of inhibition at 2000 µM in the assay with Escherichia coli [7], in the assay with Pseudomonas aeruginosa [1], in the assay with Micrococcus luteus, with Escherichia coli [4], in the assay with Mycolicibacterium vaccae [9] and with Staphylococcus aureus was 0 mm throughout. In addition, the zone of inhibition at 2000 µM was determined as 0 mm with Burkholderia dolosa, 15 mm in the assay on Bacillus spizizenii [5], 0 mm in the assay on Pseudomonas aeruginosa [6] and 0 mm in the assay on Acinetobacter baumannii.
